Experimental data as given in ChEMBL document CHEMBL4033697, “Synthesis of methanesulphonamido-benzimidazole derivatives as gastro-sparing antiinflammatory agents with antioxidant effect” (Bioorg Med Chem Lett, 2017).

Experiments:
Rattus norvegicus [1] = experiment: Ulcerogenicity in rat model of carrageenan-induced paw edema assessed as diameter of lesion in gastric wall at 5 mg/kg, po measured after 5 hrs; format: toxicity, organism-based; conditions: in vivo
Method in brief: (§1)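 After oral dosing in 0.5% CMC in the carrageenan paw model, rats were killed by cervical dislocation. Stomachs were inflated with 2% formalin, immersed 10 min to fix, and opened along the greater curvature. Longest lesion diameters were summed as a total lesion score (mm) per animal and averaged per group. Rofecoxib served as negative control and indomethacin as positive control.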

Rattus norvegicus [2] = experiment: Toxicity in rat model of carrageenan-induced paw edema assessed as behavioral changes at 5 to 75 mg/kg, po measured during compound dosing; format: organism-based; conditions: in vivo
Rattus norvegicus [3] = experiment: Ulcerogenicity in rat model of carrageenan-induced paw edema assessed as diameter of lesion in gastric wall at 25 mg/kg, po measured after 5 hrs; format: toxicity, organism-based; conditions: in vivo; method in brief: as §1
Rattus norvegicus [4] = experiment: Ulcerogenicity in rat model of carrageenan-induced paw edema assessed as diameter of lesion in gastric wall at 75 mg/kg, po measured after 5 hrs; format: toxicity, organism-based; conditions: in vivo; method in brief: as §1
Rattus norvegicus [5] = experiment: Anti-inflammatory activity in rat assessed as reduction in carrageenan-induced paw edema at 5 mg/kg, po measured after 5 hrs by plethysmographic method relative to control; format: functional; set-up: scale not given: the % may be the effect or the level left
Method in brief: (§2)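 Rats; carrageenan in 0.9% saline injected into paw; compound suspended in 0.5% w/v CMC given orally 30 min after carrageenan, three graded doses per compound. Paw volume by plethysmograph before and at intervals after treatment; values at 5 h. % reduction in edema = (1 − Vt/Vc) × 100 versus carrageenan control; ED50 from the three graded doses; one-way ANOVA.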

Rattus norvegicus [6] = experiment: Anti-inflammatory activity in rat assessed as reduction in carrageenan-induced paw edema at 25 mg/kg, po measured after 5 hrs by plethysmographic method relative to control; format: functional; set-up: scale not given: the % may be the effect or the level left; method in brief: as §2
Rattus norvegicus [7] = experiment: Anti-inflammatory activity in rat assessed as reduction in carrageenan-induced paw edema at 75 mg/kg, po measured after 5 hrs by plethysmographic method relative to control; format: functional; set-up: scale not given: the % may be the effect or the level left; method in brief: as §2
Rattus norvegicus [8] = experiment: Anti-inflammatory activity in po dosed rat assessed as reduction in carrageenan-induced paw edema measured after 5 hrs by plethysmographic method; format: functional; method in brief: as §2
Rattus norvegicus [9] = experiment: Ulcerogenicity in rat model of carrageenan-induced paw edema assessed as diameter of lesion in gastric wall at 10 mg/kg, po measured after 5 hrs; format: toxicity, organism-based; conditions: in vivo; method in brief: as §1
Rattus norvegicus [10] = experiment: Anti-inflammatory activity in rat assessed as reduction in carrageenan-induced paw edema at 10 mg/kg, po measured after 5 hrs by plethysmographic method relative to control; format: functional; set-up: scale not given: the % may be the effect or the level left; method in brief: as §2
[11] = Antioxidant activity of the compound in phosphate buffer at pH 6.6 assessed as potassium ferric cyanide ion reducing activity at 25 umol/ml after 20 mins by spectrophotometric method relative to control; format: functional; set-up: scale not given: the % may be the effect or the level left
Method in brief: (§3)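 Methanolic sample (1.0–50.0 […], units as printed) mixed with 0.2 M phosphate buffer pH 6.6 and 1% K3Fe(CN)6, 50 °C for 20 min; cooled, 10% TCA added, aliquot diluted with water plus 0.1% FeCl3, 10 min stand. A700 read against a methanol control; triplicate. Reducing power (%) = [(Atest − Acontrol)/Atest] × 100; EC50 derived; ascorbic acid standard.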

Rattus norvegicus [12] = experiment: Ulcerogenicity in rat model of carrageenan-induced paw edema assessed as diameter of lesion in gastric wall at 40 mg/kg, po measured after 5 hrs; format: toxicity, organism-based; conditions: in vivo; method in brief: as §1
Rattus norvegicus [13] = experiment: Toxicity in rat model of carrageenan-induced paw edema assessed as behavioral changes at 2.5 to 40 mg/kg, po measured during compound dosing; format: organism-based; conditions: in vivo
[14] = Antioxidant activity of the compound in phosphate buffer at pH 6.6 assessed as potassium ferric cyanide ion reducing activity at 10 umol/ml after 20 mins by spectrophotometric method relative to control; format: functional; set-up: scale not given: the % may be the effect or the level left; method in brief: as §3
[15] = Antioxidant activity of the compound in phosphate buffer at pH 6.6 assessed as potassium ferric cyanide ion reducing activity at 1 umol/ml after 20 mins by spectrophotometric method relative to control; format: functional; set-up: scale not given: the % may be the effect or the level left; method in brief: as §3
[16] = Antioxidant activity of the compound in phosphate buffer at pH 6.6 assessed as potassium ferric cyanide ion reducing activity at 5 umol/ml after 20 mins by spectrophotometric method relative to control; format: functional; set-up: scale not given: the % may be the effect or the level left; method in brief: as §3
Rattus norvegicus [17] = experiment: Anti-inflammatory activity in rat assessed as reduction in carrageenan-induced paw edema at 40 mg/kg, po measured after 5 hrs by plethysmographic method relative to control; format: functional; set-up: scale not given: the % may be the effect or the level left; method in brief: as §2
[18] = Antioxidant activity of the compound in phosphate buffer at pH 6.6 assessed as potassium ferric cyanide ion reducing activity at 50 umol/ml after 20 mins by spectrophotometric method relative to control; format: functional; set-up: scale not given: the % may be the effect or the level left; method in brief: as §3
Rattus norvegicus [19] = experiment: Anti-inflammatory activity in rat assessed as reduction in carrageenan-induced paw edema at 2.5 mg/kg, po measured after 5 hrs by plethysmographic method relative to control; format: functional; set-up: scale not given: the % may be the effect or the level left; method in brief: as §2
Rattus norvegicus [20] = experiment: Ulcerogenicity in rat model of carrageenan-induced paw edema assessed as diameter of lesion in gastric wall at 2.5 mg/kg, po measured after 5 hrs; format: toxicity, organism-based; conditions: in vivo; method in brief: as §1
[21] = Antioxidant activity of the compound in phosphate buffer at pH 6.6 assessed as potassium ferric cyanide ion reducing activity at 2.5 umol/ml after 20 mins by spectrophotometric method relative to control; format: functional; set-up: scale not given: the % may be the effect or the level left; method in brief: as §3
[22] = Antioxidant activity of the compound in phosphate buffer at pH 6.6 assessed as potassium ferric cyanide ion reducing activity after 20 mins by spectrophotometric method; format: functional; method in brief: as §3
Rattus norvegicus [23] = experiment: Anti-inflammatory activity in rat assessed as reduction in carrageenan-induced paw edema at 30 mg/kg, po measured after 5 hrs by plethysmographic method relative to control; format: functional; set-up: scale not given: the % may be the effect or the level left; method in brief: as §2
Rattus norvegicus [24] = experiment: Ulcerogenicity in rat model of carrageenan-induced paw edema assessed as diameter of lesion in gastric wall at 30 mg/kg, po measured after 5 hrs; format: toxicity, organism-based; conditions: in vivo; method in brief: as §1

Compound | Activity (Rattus norvegicus [1]) | Activity (Rattus norvegicus [2]) | Activity (Rattus norvegicus [3]) | Activity (Rattus norvegicus [4]) | Activity (Rattus norvegicus [5]) | Activity (Rattus norvegicus [6]) | Activity (Rattus norvegicus [7]) | ED50 (Rattus norvegicus [8]) | Activity [11] | Activity [14] | Activity [15] | Activity [16] | Activity [18] | Activity [21] | EC50 [22] | further results
CCCc1nc2cc([N+](=O)[O-])ccc2[nH]1 | 0 mm | Non-Toxic | 0.22 mm | 0.32 mm | 2.27% | 6.82% | 6.82% | – | – | – | – | – | – | – | – | –
COc1ccc2c(c1)c(CC(=O)O)c(C)n2C(=O)c1ccc(Cl)cc1 [INDOMETHACIN] | – | – | – | – | – | – | – | 2.2 mg/kg | – | – | – | – | – | – | – | Activity (Rattus norvegicus [9]): 19.4 mm; Activity (Rattus norvegicus [10]): 75%
CCCCn1c(CCC)nc2cc(NS(C)(=O)=O)ccc21 | – | – | – | – | – | – | – | 2.58 mg/kg | 70.3% | 61.8% | 12.2% | 59.8% | 73.5% | 31.3% | 4 mM | Activity (Rattus norvegicus [12]): 1.1 mm; Activity (Rattus norvegicus [13]): Non-Toxic; Activity (Rattus norvegicus [17]): 92.73%; Activity (Rattus norvegicus [9]): 0.51 mm; Activity (Rattus norvegicus [10]): 86.36%; Activity (Rattus norvegicus [19]): 43.64%; Activity (Rattus norvegicus [20]): 0.27 mm
CCCCCn1c(CCC)nc2cc(N)ccc21 | 0.27 mm | Non-Toxic | 0.52 mm | 1.06 mm | 45.91% | 54.36% | 66.36% | 5.47 mg/kg | 60.1% | 49% | 8.7% | 30.2% | 67.3% | 18.7% | 10.2 mM | –
CCCc1nc2ccccc2[nH]1 | 0.1 mm | Non-Toxic | 0.2 mm | 0.42 mm | 0.45% | 53.18% | 77.27% | 5.53 mg/kg | – | – | – | – | – | – | – | –
O=C1O[C@H]([C@@H](O)CO)C(O)=C1O [ASCORBIC ACID] | – | – | – | – | – | – | – | – | 65.2% | 60.8% | 6.8% | 39.8% | 69.4% | 15.5% | 7.4 mM | –
CS(=O)(=O)c1ccc(C2=C(c3ccccc3)C(=O)OC2)cc1 [ROFECOXIB] | – | – | – | – | – | – | – | – | – | – | – | – | – | – | – | Activity (Rattus norvegicus [23]): 78.95%; Activity (Rattus norvegicus [24]): 2.92 mm
